In brackets after ≈: the same amount, converted by molar mass.
Assays:
Escherichia coli = assay: In vitro antibacterial activity against Escherichia coli ATCC 25922.; type: functional
How it was run: (§1)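 Agar dilution MIC. Organisms grown overnight in brain-heart infusion broth at 37 °C. Compound stock of 5 mg/mL serially diluted two-fold in BHI agar, giving final test concentrations of 200 to […] μg/mL. Plates incubated 24 h at 37 °C. MIC read as the lowest concentration that inhibited visible growth.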

Staphylococcus aureus = assay: In vitro antibacterial activity against Staphylococcus aureus ATCC 6538p.; type: functional; how it was run: as §1

Row | SMILES | MIC (Escherichia coli) | MIC (Staphylococcus aureus)
1 | CC1CCCN(c2cc3c(cc2F)c(=O)c(C(=O)O)cn3-c2cn(C)cc2[N+](=O)[O-])C1 (stereo not drawn) | > 100 µg/mL | 25 µg/mL (≈ 58.4 µM)
2 | CN1CCN(c2cc3c(cc2F)c(=O)c(C(=O)O)cn3-c2cc([N+](=O)[O-])cn2C)CC1 | 3.12 µg/mL (≈ 7.28 µM) | 6.25 µg/mL (≈ 14.6 µM)
3 | Cn1cc(-n2cc(C(=O)O)c(=O)c3cc(F)c(Cl)cc32)c([N+](=O)[O-])c1 | 100 µg/mL (≈ 273 µM) | 100 µg/mL (≈ 273 µM)
4 | CN1CCN(c2cc3c(cc2F)c(=O)c(C(=O)O)cn3-c2cn(C)cc2[N+](=O)[O-])CC1 | 100 µg/mL (≈ 233 µM) | 100 µg/mL (≈ 233 µM)
5 | Cn1cc(-n2cc(C(=O)O)c(=O)c3cc(F)c(N4CCCCC4)cc32)c([N+](=O)[O-])c1 | 100 µg/mL (≈ 241 µM) | 50 µg/mL (≈ 121 µM)
6 | CN1CCN(c2cc3c(cc2F)c(=O)c(C(=O)O)cn3-c2ccc(F)cc2)CC1 [DIFLOXACIN] | 0.39 µg/mL (≈ 0.976 µM) | 0.195 µg/mL (≈ 0.488 µM)
7 | Cn1cc([N+](=O)[O-])cc1-n1cc(C(=O)O)c(=O)c2cc(F)c(Cl)cc21 | 100 µg/mL (≈ 273 µM) | 50 µg/mL (≈ 137 µM)
8 | CC1CCCN(c2cc3c(cc2F)c(=O)c(C(=O)O)cn3-c2cc([N+](=O)[O-])cn2C)C1 (stereo not drawn) | 100 µg/mL (≈ 233 µM) | 3.12 µg/mL (≈ 7.29 µM)
9 | CC1CN(c2cc3c(cc2F)c(=O)c(C(=O)O)cn3-c2cn(C)cc2[N+](=O)[O-])CCN1 (stereo not drawn) | 100 µg/mL (≈ 233 µM) | 100 µg/mL (≈ 233 µM)
10 | Cn1cc([N+](=O)[O-])cc1-n1cc(C(=O)O)c(=O)c2cc(F)c(N3CCCC3)cc21 | 12.5 µg/mL (≈ 31.2 µM) | 0.78 µg/mL (≈ 1.95 µM)
11 | CC1CCCN(c2cc3c(cc2F)c(=O)c(C(=O)O)cn3-c2ccc([N+](=O)[O-])cc2)C1 (stereo not drawn) | > 100 µg/mL | > 100 µg/mL
12 | Cn1cc(-n2cc(C(=O)O)c(=O)c3cc(F)c(N4CCNCC4)cc32)c([N+](=O)[O-])c1 | 100 µg/mL (≈ 241 µM) | 100 µg/mL (≈ 241 µM)
13 | Cn1cc(N)c(-n2cc(C(=O)O)c(=O)c3cc(F)c(N4CCNCC4)cc32)c1 | 50 µg/mL (≈ 130 µM) | 100 µg/mL (≈ 259 µM)
14 | O=C(O)c1cn(-c2ccc([N+](=O)[O-])cc2)c2cc(N3CCCC3)c(F)cc2c1=O | > 100 µg/mL | > 100 µg/mL
15 | Cn1cc(-n2cc(C(=O)O)c(=O)c3cc(F)c(N4CCCC4)cc32)c([N+](=O)[O-])c1 | > 100 µg/mL | > 100 µg/mL
16 | Cn1cc(-n2cc(C(=O)O)c(=O)c3cc(F)c(N4CCCNCC4)cc32)c([N+](=O)[O-])c1 | 100 µg/mL (≈ 233 µM) | 100 µg/mL (≈ 233 µM)
17 | CC1CCN(c2cc3c(cc2F)c(=O)c(C(=O)O)cn3-c2cn(C)cc2[N+](=O)[O-])CC1 | > 100 µg/mL | 12.5 µg/mL (≈ 29.2 µM)
18 | CN1CCN(c2cc3c(cc2F)c(=O)c(C(=O)O)cn3-c2ccc([N+](=O)[O-])cc2)CC1 | 12.5 µg/mL (≈ 29.3 µM) | 25 µg/mL (≈ 58.6 µM)
19 | O=C(O)c1cn(-c2ccc([N+](=O)[O-])cc2)c2cc(Cl)c(F)cc2c1=O | 12.5 µg/mL (≈ 34.5 µM) | 6.25 µg/mL (≈ 17.2 µM)
